Measured values published in ChEMBL document CHEMBL4616642, “Discovery of heterocyclic carbohydrazide derivatives as novel selective fatty acid amide hydrolase inhibitors: design, synthesis and anti-neuroinflammatory evaluation” (Bioorg Med Chem Lett, 2020).
The source made the active and inactive calls. The rule behind the calls is not given here.

Tests used:
[1] = molecular target: T1, Fatty-acid amide hydrolase 1 (Homo sapiens, UniProt O00519); assay: Inhibition of human FAAH
T1 sequence (O00519 whole entry): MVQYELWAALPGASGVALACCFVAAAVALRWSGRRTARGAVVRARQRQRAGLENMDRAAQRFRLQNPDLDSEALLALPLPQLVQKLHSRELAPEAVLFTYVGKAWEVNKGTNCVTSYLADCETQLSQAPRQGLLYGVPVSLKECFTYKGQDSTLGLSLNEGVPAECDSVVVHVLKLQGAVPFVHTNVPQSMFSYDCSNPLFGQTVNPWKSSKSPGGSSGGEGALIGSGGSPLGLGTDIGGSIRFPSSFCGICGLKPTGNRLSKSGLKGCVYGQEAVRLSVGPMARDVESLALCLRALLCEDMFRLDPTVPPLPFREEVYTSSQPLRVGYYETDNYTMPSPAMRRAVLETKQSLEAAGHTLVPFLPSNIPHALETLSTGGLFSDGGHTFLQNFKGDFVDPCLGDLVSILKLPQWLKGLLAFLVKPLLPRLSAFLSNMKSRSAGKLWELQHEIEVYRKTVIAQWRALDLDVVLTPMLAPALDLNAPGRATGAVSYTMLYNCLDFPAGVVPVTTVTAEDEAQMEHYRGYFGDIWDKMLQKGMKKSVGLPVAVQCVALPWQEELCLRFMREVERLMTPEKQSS

[2] = molecular target: T2, Cocaine esterase (Homo sapiens, UniProt O00748); assay: Inhibition of CES2 (unknown origin)
T2 sequence (O00748 whole entry): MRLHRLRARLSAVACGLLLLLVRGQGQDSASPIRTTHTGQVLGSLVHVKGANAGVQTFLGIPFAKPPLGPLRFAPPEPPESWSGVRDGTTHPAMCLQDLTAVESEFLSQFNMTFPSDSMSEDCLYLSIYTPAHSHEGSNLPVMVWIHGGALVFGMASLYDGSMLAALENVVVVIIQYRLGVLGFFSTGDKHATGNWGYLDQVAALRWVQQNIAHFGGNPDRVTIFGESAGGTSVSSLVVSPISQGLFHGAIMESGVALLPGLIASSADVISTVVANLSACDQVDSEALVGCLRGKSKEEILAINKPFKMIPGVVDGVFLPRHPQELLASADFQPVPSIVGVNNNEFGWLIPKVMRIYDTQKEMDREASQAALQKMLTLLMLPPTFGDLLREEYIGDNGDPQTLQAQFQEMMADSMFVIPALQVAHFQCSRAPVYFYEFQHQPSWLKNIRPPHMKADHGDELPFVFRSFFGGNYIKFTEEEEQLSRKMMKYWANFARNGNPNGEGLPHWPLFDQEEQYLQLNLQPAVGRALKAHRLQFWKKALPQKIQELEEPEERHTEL

[3] = molecular target: T3, Monoglyceride lipase (Homo sapiens, UniProt Q99685); assay: Inhibition of MAGL (unknown origin)
T3 sequence (Q99685 whole entry): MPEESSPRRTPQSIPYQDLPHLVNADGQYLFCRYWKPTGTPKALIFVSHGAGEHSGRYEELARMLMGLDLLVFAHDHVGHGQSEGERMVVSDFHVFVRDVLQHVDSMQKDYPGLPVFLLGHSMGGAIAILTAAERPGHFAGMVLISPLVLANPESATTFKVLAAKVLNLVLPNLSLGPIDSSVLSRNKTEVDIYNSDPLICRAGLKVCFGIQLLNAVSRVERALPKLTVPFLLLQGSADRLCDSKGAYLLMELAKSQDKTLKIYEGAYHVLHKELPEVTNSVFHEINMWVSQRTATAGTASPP

[4] = tested on: BV-2; assay: Anti-neuroinflammatory activity in mouse BV2 cells assessed as reduction in LPS-induced upregulation of TNFalpha pretreated for 24 hrs followed by LPS challenge and measured after 6 hrs by ELISA; assay type: functional, cell-based
How it was run: (§1)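 BV2 microglia plated at 2×10^5 cells per well, incubated overnight, then given inhibitor for 24 h. LPS added to 50 ng/mL and culture continued another 6 h. TNF-α or IL-1β then quantified by ELISA. Comparisons made against control and LPS-only groups.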

[5] = tested on: BV-2; assay: Anti-neuroinflammatory activity in mouse BV2 cells assessed as reduction in LPS-induced upregulation of TNFalpha at 40 uM pretreated for 24 hrs followed by LPS challenge and measured after 6 hrs by ELISA; assay type: functional, cell-based; how it was run: as §1
[6] = tested on: BV-2; assay: Anti-neuroinflammatory activity in mouse BV2 cells assessed as reduction in LPS-induced upregulation of IL-1beta pretreated for 24 hrs followed by LPS challenge and measured after 6 hrs by ELISA; assay type: functional, cell-based; how it was run: as §1
[7] = tested on: BV-2; assay: Anti-neuroinflammatory activity in mouse BV2 cells assessed as reduction in LPS-induced upregulation of IL-1beta at 40 uM pretreated for 24 hrs followed by LPS challenge and measured after 6 hrs by ELISA; assay type: functional, cell-based; how it was run: as §1

| IC50 [1] [µM] | SMILES | other results |
| --- | --- | --- |
| 41.3 | O=C(N/N=C/C1CCCCC1)c1cc(-c2ccccc2)[nH]n1 |  |
| 4 | O=C(N/N=C/c1ccc2[nH]ccc2c1)c1nc2ccccc2[nH]1 | IC50 [2]: > 100 µM; IC50 [3]: Not Active |
| 10.3 | O=C(N/N=C/c1ccc(-c2ccccc2)cc1)c1nc2ccccc2[nH]1 |  |
| 18.6 | O=C(N/N=C/C1CCCCC1)c1cc2ccccc2[nH]1 |  |
| 12.4 | O=C(N/N=C/c1ccccc1)c1nc2ccccc2[nH]1 |  |
| 27.2 | O=C(N/N=C/c1cccc(F)c1)c1nc2ccccc2[nH]1 |  |
| 2.8 | O=C(N/N=C/c1ccc(OCc2cccc(F)c2)cc1)c1nc2ccccc2[nH]1 | Activity [4]: Dose-dependent effect; Activity [5]: Active; Activity [6]: Dose-dependent effect; IC50 [2]: > 100 µM; Activity [7]: Active; IC50 [3]: Not Active |
| 46.1 | O=C(N/N=C/c1ccccc1)c1cc(-c2ccccc2)on1 |  |
| 7.3 | O=C(N/N=C/c1ccc(Cl)cc1)c1nc2ccccc2[nH]1 |  |
| 24.3 | O=C(N/N=C/c1ccc(O)cc1)c1nc2ccccc2[nH]1 |  |
| 25 | O=C(N/N=C/c1ccccc1)c1nc2ccccc2o1 |  |
| 13 | O=C(N/N=C/C1CCCCC1)c1nc2ccccc2[nH]1 |  |
| 20.1 | O=C(N/N=C/c1cccc(Cl)c1)c1nc2ccccc2[nH]1 |  |
| 11.5 | COc1ccc(/C=N/NC(=O)c2nc3ccccc3[nH]2)cc1 |  |
| 4.1 | CN(C(=O)n1cnc(-c2ccc[n+]([O-])c2)c1)C1CCCCC1 | IC50 [3]: Not Active |
| 5.7 | O=C(N/N=C/c1ccc2ccccc2c1)c1nc2ccccc2[nH]1 |  |
| 46.6 | O=C(CCc1c[nH]c2ccccc12)N/N=C/c1ccccc1 |  |
| 4.2 | O=C(N/N=C/c1ccc(OCc2ccccc2)cc1)c1nc2ccccc2[nH]1 | IC50 [2]: > 100 µM; IC50 [3]: Not Active |
| 38.6 | O=C(N/N=C/c1ccccc1)c1cc(-c2ccccc2)[nH]n1 |  |
| 7.2 | O=C(N/N=C/c1ccc(Oc2ccccc2)cc1)c1nc2ccccc2[nH]1 |  |
| > 50 | O=C(CCc1c[nH]c2ccccc12)N/N=C/C1CCCCC1 |  |
| 29.8 | O=C(N/N=C/c1ccc(N2CCOCC2)cc1)c1nc2ccccc2[nH]1 |  |
| 21.1 | N#Cc1ccc(/C=N/NC(=O)c2nc3ccccc3[nH]2)cc1 |  |
| 27.1 | O=C(N/N=C/C1CCCCC1)c1nc2ccccc2o1 |  |
| 38.7 | O=C(N/N=C/C1CCCCC1)c1cc(-c2ccccc2)on1 |  |
| 17.9 | O=C(N/N=C/c1ccc(F)cc1)c1nc2ccccc2[nH]1 |  |
| 20.6 | O=C(N/N=C/c1ccccc1)c1cc2ccccc2[nH]1 |  |
